# MT1-MMP act inh – inhibitors of human MT1-MMP activation; P50281; HT1080 RFP-PRO-GFP cells, GFP/RFP ratio fluorescence, overnight; percent of plate control window, DMSO zero; GFP/RFP ratio change, % at 20 µM; 0.061% of 360,000 active; AID 651647;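 active means GFP/RFP ratio change of at least 30% with cell ATP level not reduced by more than half and red fluorescence within 50% of control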
#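 system = RFP-PRO-GFP reporter HT1080 cells | dosing = 20 µM single dose, 1% DMSO | timing = overnight cell settling, then overnight compound exposure, 37 °C, 5% CO2 | read-out basis = GFP/RFP fluorescence ratio | controls = DMSO and RFP-L50D-GFP cell wells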
# ADAM17 inh – inhibits human ADAM17; P78536; recombinant ADAM17, EDANS/DABCYL FRET peptide cleavage; inhibition, % at 6.95 µM; 0.83% of 370,000 active;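 active means inhibition above the mean of compounds lying between control limits plus 3 SD, set per campaign, cut at about 8.5% in these data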;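 further: 0% = DMSO-only wells as the low control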
# Target sequence (P78536 215-824 limits assumed): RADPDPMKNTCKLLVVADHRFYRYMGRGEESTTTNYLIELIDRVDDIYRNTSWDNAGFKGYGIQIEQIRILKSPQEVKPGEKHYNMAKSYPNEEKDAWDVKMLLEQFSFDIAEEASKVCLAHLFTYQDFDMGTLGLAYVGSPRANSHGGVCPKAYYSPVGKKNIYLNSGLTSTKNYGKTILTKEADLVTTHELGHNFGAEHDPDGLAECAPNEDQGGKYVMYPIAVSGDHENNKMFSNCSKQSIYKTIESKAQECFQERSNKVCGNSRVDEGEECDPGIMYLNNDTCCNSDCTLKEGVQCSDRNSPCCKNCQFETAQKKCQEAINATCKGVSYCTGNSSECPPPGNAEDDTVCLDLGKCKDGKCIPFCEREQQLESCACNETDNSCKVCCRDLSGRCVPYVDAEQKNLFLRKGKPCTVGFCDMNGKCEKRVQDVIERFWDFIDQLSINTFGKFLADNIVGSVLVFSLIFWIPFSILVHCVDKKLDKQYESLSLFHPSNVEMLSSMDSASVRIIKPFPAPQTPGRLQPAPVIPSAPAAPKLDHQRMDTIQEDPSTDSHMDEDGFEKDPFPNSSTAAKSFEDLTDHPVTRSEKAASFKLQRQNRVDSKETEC
# GRIN3A LBD mod – modulators (binders) of human NR3A ligand-binding domain; AID 1259313; NR3A LBD differential scanning fluorimetry, Tm shift; 0% = protein alone, 100% = glycine-bound protein; 2.5% of 340,000 active; Tm shift relative to glycine control, % at 25 µM;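 active means melting temperature shift of at least 10% of the positive control shift, at one fixed dose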
# MPTP block – blocks calcium-induced mitochondrial swelling; 1.4% of 360,000 active; isolated mouse mitochondria, Ca2+ swelling absorbance, 30 min; inhibition, % at 10 µM;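 active means inhibition of 50% or more, scaled per plate between neutral and stimulator controls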;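 further: 0% = DMSO wells given calcium and 100% = 1 mM EGTA wells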
# SKN-1 inh – blocks SKN-1 activity in C. elegans. inhibition, % at 21.8 µM. AID 624304. C. elegans VP596 Pgst-4::GFP/RFP ratio, acrylamide-induced, 24 h. 0.49% of 360,000 active;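 active means interference check ratio from 0.5 to 1.5 plus GFP to RFP signal ratio inhibition reaching or exceeding a fixed threshold, cut at about 30% in these data, passing the limit was not always enough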
# ADAM10 inh – inhibits human ADAM10 | AID 720582 | O14672 | 0.62% of 370,000 active | inhibition, % at 7 µM | recombinant ADAM10, EDANS/DABCYL FRET peptide cleavage, 3 h;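 active means inhibition above a per-campaign cutoff equal to the mean of compounds falling between control-based bounds plus 3 SD, cut at about 20% in these data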;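 further: 0% = DMSO wells while the 100% control is not disclosed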
# The depositor's hits bear a star; . = not tested or not shown. Hits are enriched below; roughly 4.7% of the tested compounds scored in any of these assays.
SMILES,MT1-MMP act inh,ADAM17 inh,GRIN3A LBD mod,MPTP block,SKN-1 inh,ADAM10 inh
C[C@](N)(CCP(=O)(O)O)C(=O)O,0.6,-5.5,-1.3,0.1,48.6*,-5.4
Cc1ccc(-n2c(C)nc3ccccc3c2=O)cc1C,-3.3,-3.0,-0.3,1.0,1.6,-8.7
C[C@]12CC[C@H](O)CC1=CCC1C2CC[C@]2(C)C(=O)[C@H](Br)CC12 (some centres not stated),2.4,-2.2,14.0*,0.6,1.8,-0.7
CCn1c(O)c(C(=O)CC2NCCc3ccccc32)c(=O)n(CC)c1=S (configuration not stated),-16.7,.,2.6,-3.5,51.3*,.
Cn1c(O)c(/C=C2\C=c3ccccc3=NC2=O)c(=O)n(C)c1=O,-1.6,-33.0,0.9,3.5,26.9,-89.4
CN1C(=O)N(C)C(=O)C2(Cc3c(nc4ccccn4c3=O)N3CCc4ccccc4C32)C1=O (configuration not stated),0.7,-2.1,-0.4,-1.1,10.0,-4.3
Cn1c(O)c(/C=C2\N=c3ccccc3=C2CCNC(=S)NC2CC2)c(=O)n(C)c1=O,-3.5,-5.7,17.0*,1.3,-9.9,-25.4
N#CCC[C@H]1CC[C@]2(CCCN(Cc3ccccn3)C2)O1,.,0.7,.,.,.,0.2
COc1nc2ccccc2c(=O)n1-c1ccc(C)cc1,-0.4,2.3,-9.9,2.8,1.3,-5.1
CCCCOc1nc2ccccc2c(=O)n1-c1ccccc1,-2.2,-1.1,13.1*,2.3,10.3,13.3
CC(=O)Nc1cc(C(=O)N2CCC3(CC2)OCCO3)ccc1Sc1ccc(F)cc1,6.5,-4.5,1.4,-0.6,2.1,1.0
Cc1ccc(/C=C2/Sc3ccc(C(=O)N4CCC5(CC4)OCCO5)cc3NC2=O)cc1,-19.1,5.3,3.2,-0.6,5.1,6.5
CCOC(=O)C(O)(c1ccc(NC(=O)Oc2ccccc2)cc1)C(F)(F)F (configuration not stated),6.1,-0.1,16.4*,1.1,-0.7,-1.2
Cc1ccc(/C=C2\C(=O)NC(=S)N(c3ccc(F)cc3)C2=O)s1,-7.5,-4.7,-2.8,14.3,35.7*,6.1
CC[N+](CC)(CC)CCCOC(=O)C(O)(c1ccccc1)C1CCCCC1 (configuration not stated),1.3,-3.4,0.8,-1.2,-5.5,-3.5
CCOC(=O)c1ccc2[nH]c(-c3ccc(S(=O)(=O)F)cc3)cc(=O)c2c1,-1.0,-9.2,23.6*,0.0,3.7,-19.9
C=CC1CN2CCC1CC2C(O)c1ccnc2ccccc12 (configuration not stated),-2.1,0.6,-3.7,-1.5,7.8,-13.7
CCCc1nc2ccccc2c(=O)n1-c1cccc(OC)c1,-0.2,-2.2,1.8,-2.5,10.7,-4.2
O=C1/C(=C\c2ccc([N+](=O)[O-])cc2)N2CCC1CC2,-1.6,-2.3,-2.5,1.8,21.0,9.4
N[C@@H](Cc1c[nH]c2ccccc12)c1nnc(SCc2ccccc2)o1,-0.6,-0.3,-0.2,-0.2,4.5,5.5
O=C(NC1CC1)c1cn(Cc2ccccc2)nc1-c1ccccc1,0.7,1.9,.,-1.1,-15.9,-4.3
CCCc1nc2ccccc2c(=O)n1-c1ccc(OC)cc1,-2.8,-0.6,0.7,-2.6,36.6*,1.3
N[C@@H](Cc1c[nH]c2ccccc12)c1nnc(SCc2ccc(F)cc2)o1,-1.3,-2.6,12.7*,-1.2,-5.0,3.4
CCC1(C)OC(c2ccccc2)=C/C(=C/C=C2C(=O)NC(=O)NC2=O)O1 (configuration not stated),-111.8,4.1,0.0,13.4,47.8*,3.4
O=c1[nH]c(=O)n(C2CCCCCC2)c(O)c1C=NCC1CCCO1 (configuration not stated),0.9,-2.6,1.2,2.4,24.8,7.7
Cc1ccc2nsnc2c1-n1c(C)nc2ccccc2c1=O,-2.5,1.3,17.1*,-0.2,-4.0,4.8
CC1C(c2cccs2)=[N+]([O-])C(C)(C(=O)c2ccc(Cl)cc2)N1O (configuration not stated),-5.7,-3.4,0.9,-0.5,10.8,-0.3
CCOC(=O)c1c(/N=C/c2c(O)n(-c3cccc(C)c3)c(=O)[nH]c2=O)sc2c1CCCC2,-11.2,-5.4,24.0*,1.9,7.9,-7.8

# Screens from PubChem BioAssay.
